Values after ≈ are worked out from the molar mass of the structure shown.
Key:
Format in all cases: functional
Haemophilus influenzae [1] = assay: In vitro minimum inhibitory concentration for antibacterial activity against Haemophilus influenzae ATCC 33533 (ampicillin-resistant strain that produces beta-lactamase)
In short: (§1)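 Agar dilution MIC determined by the Japan Society of Chemotherapy standard method for aerobic bacteria.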

Streptococcus pneumoniae [2] = assay: In vitro minimum inhibitory concentration for antibacterial activity against Streptococcus pneumoniae 210 (efflux-resistant strain encoded by the mef(A) gene); in short: as §1
Staphylococcus aureus [3] = assay: In vitro minimum inhibitory concentration for antibacterial activity against Staphylococcus aureus B1 (inducibly MLSb-resistant strain encoded by the erm(C) gene); in short: as §1
Streptococcus pneumoniae [4] = assay: In vitro minimum inhibitory concentration for antibacterial activity against Streptococcus pneumoniae 211 (MLSb-resistant strain encoded by the erm(B) gene); in short: as §1
Staphylococcus aureus [5] = assay: In vitro minimum inhibitory concentration for antibacterial activity against Staphylococcus aureus SR138 (constitutively MLSb-resistant strain encoded by the erm(A) gene); in short: as §1
Haemophilus influenzae [6] = assay: In vitro minimum inhibitory concentration for antibacterial activity against Haemophilus influenzae ATCC 43095 (ampicillin-susceptible strain that does not produce beta-lactamase); in short: as §1
Staphylococcus aureus [7] = assay: In vitro minimum inhibitory concentration for antibacterial activity against erythromycin-susceptible strain Staphylococcus aureus […]
In short: (§2)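 MIC by agar dilution following the Japan Society of Chemotherapy standard method for aerobic bacteria. S. aureus 209P-JC and S. pneumoniae IID553 are erythromycin-susceptible strains.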

Streptococcus pneumoniae [8] = assay: In vitro minimum inhibitory concentration for antibacterial activity against erythromycin-susceptible strain Streptococcus pneumoniae IID553; in short: as §2

Structure (SMILES) | MIC (Haemophilus influenzae [1]) | MIC (Streptococcus pneumoniae [2]) | MIC (Staphylococcus aureus [3]) | MIC (Streptococcus pneumoniae [4]) | MIC (Staphylococcus aureus [5]) | MIC (Haemophilus influenzae [6]) | MIC (Staphylococcus aureus [7]) | MIC (Streptococcus pneumoniae [8])
CC[C@H]1OC(=O)[C@H](C)[C@@H](OC(=O)Cc2ccccn2)[C@H](C)[C@@H](OC2O[C@H](C)C[C@H](N(C)C)[C@H]2O)[C@@](C)(OC)C[C@@H](C)C(=O)[C@H](C)[C@@H](O)[C@]1(C)O (some centres undefined) | 25 µg/mL (≈ 35.3 µM) | 0.39 µg/mL (≈ 0.55 µM) | 1.56 µg/mL (≈ 2.2 µM) | > 100 µg/mL | > 100 µg/mL | 50 µg/mL (≈ 70.5 µM) | 1.56 µg/mL (≈ 2.2 µM) | 0.39 µg/mL (≈ 0.55 µM)
CC[C@H]1OC(=O)[C@H](C)[C@@H](OC(=O)Cc2ccncc2)[C@H](C)[C@@H](OC2O[C@H](C)C[C@H](N(C)C)[C@H]2O)[C@@](C)(OC)C[C@@H](C)C(=O)[C@H](C)[C@@H](O)[C@]1(C)O (some centres undefined) | 50 µg/mL (≈ 70.5 µM) | 0.39 µg/mL (≈ 0.55 µM) | 1.56 µg/mL (≈ 2.2 µM) | > 100 µg/mL | > 100 µg/mL | 50 µg/mL (≈ 70.5 µM) | 0.78 µg/mL (≈ 1.1 µM) | 0.39 µg/mL (≈ 0.55 µM)
CC[C@H]1OC(=O)[C@H](C)[C@@H](OC(=O)Cc2cccnc2)[C@H](C)[C@@H](OC2O[C@H](C)C[C@H](N(C)C)[C@H]2O)[C@@](C)(O)C[C@@H](C)[C@H](O)[C@H](C)[C@@H](O)[C@]1(C)O (some centres undefined) | 12.5 µg/mL (≈ 17.9 µM) | 0.78 µg/mL (≈ 1.12 µM) | 6.25 µg/mL (≈ 8.97 µM) | > 100 µg/mL | > 100 µg/mL | 12.5 µg/mL (≈ 17.9 µM) | 3.13 µg/mL (≈ 4.49 µM) | 0.78 µg/mL (≈ 1.12 µM)
CC[C@H]1OC(=O)[C@H](C)[C@@H](OC(=O)Cc2ccccn2)[C@H](C)[C@@H](OC2O[C@H](C)C[C@H](N(C)C)[C@H]2O)[C@@]2(C)C[C@@H](C)[C@H](OC(=O)O2)[C@H](C)[C@H]2OC(=O)O[C@@]21C (some centres undefined) | 6.25 µg/mL (≈ 8.35 µM) | 0.2 µg/mL (≈ 0.267 µM) | 0.78 µg/mL (≈ 1.04 µM) | 100 µg/mL (≈ 134 µM) | > 100 µg/mL | 6.25 µg/mL (≈ 8.35 µM) | 0.2 µg/mL (≈ 0.267 µM) | 0.05 µg/mL (≈ 0.0668 µM)
CC[C@H]1OC(=O)[C@H](C)[C@@H](O)[C@H](C)[C@@H](OC2O[C@H](C)C[C@H](N(C)C)[C@H]2O)[C@@]2(C)C[C@@H](C)[C@H](OC(=O)O2)[C@H](C)[C@H]2OC(=O)O[C@@]21C (some centres undefined) | 100 µg/mL (≈ 159 µM) | 1.56 µg/mL (≈ 2.48 µM) | > 100 µg/mL | > 100 µg/mL | > 100 µg/mL | 50 µg/mL (≈ 79.4 µM) | 12.5 µg/mL (≈ 19.8 µM) | 0.78 µg/mL (≈ 1.24 µM)
CC[C@H]1OC(=O)[C@H](C)[C@@H](OC(=O)Cc2cccnc2)[C@H](C)[C@@H](OC2O[C@H](C)C[C@H](N(C)C)[C@H]2O)[C@@](C)(O)C[C@@H](C)/C(=N\O)[C@H](C)[C@@H](O)[C@]1(C)O (some centres undefined) | 12.5 µg/mL (≈ 17.6 µM) | 0.78 µg/mL (≈ 1.1 µM) | 1.56 µg/mL (≈ 2.2 µM) | > 100 µg/mL | > 100 µg/mL | 12.5 µg/mL (≈ 17.6 µM) | 1.56 µg/mL (≈ 2.2 µM) | 0.39 µg/mL (≈ 0.549 µM)
CC[C@H]1OC(=O)[C@H](C)[C@@H](OC(=O)Cc2ccc(OC)cc2)[C@H](C)[C@@H](OC2O[C@H](C)C[C@H](N(C)C)[C@H]2O)[C@@](C)(OC)C[C@@H](C)C(=O)[C@H](C)[C@@H](O)[C@]1(C)O (some centres undefined) | 50 µg/mL (≈ 67.8 µM) | 0.78 µg/mL (≈ 1.06 µM) | 12.5 µg/mL (≈ 16.9 µM) | > 100 µg/mL | > 100 µg/mL | 100 µg/mL (≈ 136 µM) | 1.56 µg/mL (≈ 2.11 µM) | 0.78 µg/mL (≈ 1.06 µM)
CC[C@H]1OC(=O)[C@H](C)[C@@H](OC(=O)Cc2ccccc2OC)[C@H](C)[C@@H](OC2O[C@H](C)C[C@H](N(C)C)[C@H]2O)[C@@](C)(OC)C[C@@H](C)C(=O)[C@H](C)[C@@H](O)[C@]1(C)O (some centres undefined) | 100 µg/mL (≈ 136 µM) | 1.56 µg/mL (≈ 2.11 µM) | 12.5 µg/mL (≈ 16.9 µM) | > 100 µg/mL | > 100 µg/mL | > 100 µg/mL | 3.13 µg/mL (≈ 4.24 µM) | 1.56 µg/mL (≈ 2.11 µM)
CC[C@H]1OC(=O)[C@H](C)[C@@H](OC(=O)Cc2ccncc2)[C@H](C)[C@@H](OC2O[C@H](C)C[C@H](N(C)C)[C@H]2O)[C@@]2(C)C[C@@H](C)[C@H](OC(=O)O2)[C@H](C)[C@H]2OC(=O)O[C@@]21C (some centres undefined) | 6.25 µg/mL (≈ 8.35 µM) | 0.2 µg/mL (≈ 0.267 µM) | 0.39 µg/mL (≈ 0.521 µM) | > 100 µg/mL | > 100 µg/mL | 12.5 µg/mL (≈ 16.7 µM) | 0.2 µg/mL (≈ 0.267 µM) | 0.05 µg/mL (≈ 0.0668 µM)
CC[C@H]1OC(=O)[C@H](C)[C@@H](OC(=O)Cc2cccnc2)[C@H](C)[C@@H](OC2O[C@H](C)C[C@H](N(C)C)[C@H]2O)[C@@](C)(O)C[C@@H](C)CN(C)[C@H](C)[C@@H](O)[C@]1(C)O (some centres undefined) | 1.56 µg/mL (≈ 2.2 µM) | 0.78 µg/mL (≈ 1.1 µM) | 6.25 µg/mL (≈ 8.8 µM) | > 100 µg/mL | > 100 µg/mL | 1.56 µg/mL (≈ 2.2 µM) | 3.13 µg/mL (≈ 4.41 µM) | 0.78 µg/mL (≈ 1.1 µM)
CC[C@H]1OC(=O)[C@H](C)[C@@H](OC(=O)Cc2cccnc2)[C@H](C)[C@@H](OC2O[C@H](C)C[C@H](N(C)C)[C@H]2O)[C@@](C)(O)C[C@@H](C)C(=O)[C@H](C)[C@@H](O)[C@]1(C)O (some centres undefined) | 12.5 µg/mL (≈ 18 µM) | 0.78 µg/mL (≈ 1.12 µM) | 6.25 µg/mL (≈ 8.99 µM) | > 100 µg/mL | > 100 µg/mL | 12.5 µg/mL (≈ 18 µM) | 1.56 µg/mL (≈ 2.25 µM) | 0.2 µg/mL (≈ 0.288 µM)
CC[C@H]1OC(=O)[C@H](C)[C@@H](OC(=O)Cc2ccccc2[N+](=O)[O-])[C@H](C)[C@@H](OC2O[C@H](C)C[C@H](N(C)C)[C@H]2O)[C@@](C)(OC)C[C@@H](C)C(=O)[C@H](C)[C@@H](O)[C@]1(C)O (some centres undefined) | 50 µg/mL (≈ 66.4 µM) | 0.2 µg/mL (≈ 0.266 µM) | 0.78 µg/mL (≈ 1.04 µM) | > 100 µg/mL | > 100 µg/mL | 50 µg/mL (≈ 66.4 µM) | 0.39 µg/mL (≈ 0.518 µM) | 0.2 µg/mL (≈ 0.266 µM)
CC[C@H]1OC(=O)[C@H](C)[C@@H](OC(=O)Cc2cccc(OC)c2)[C@H](C)[C@@H](OC2O[C@H](C)C[C@H](N(C)C)[C@H]2O)[C@@](C)(OC)C[C@@H](C)C(=O)[C@H](C)[C@@H](O)[C@]1(C)O (some centres undefined) | 25 µg/mL (≈ 33.9 µM) | 0.39 µg/mL (≈ 0.529 µM) | 3.13 µg/mL (≈ 4.24 µM) | > 100 µg/mL | > 100 µg/mL | 50 µg/mL (≈ 67.8 µM) | 1.56 µg/mL (≈ 2.11 µM) | 0.39 µg/mL (≈ 0.529 µM)
CC[C@H]1OC(=O)[C@H](C)[C@@H](OC(=O)Cc2cccnc2)[C@H](C)[C@@H](OC2O[C@H](C)C[C@H](N(C)C)[C@H]2O)[C@@](C)(OC)C[C@@H](C)/C(=N\O)[C@H](C)[C@@H](O)[C@]1(C)O (some centres undefined) | 12.5 µg/mL (≈ 17.3 µM) | 0.39 µg/mL (≈ 0.539 µM) | 1.56 µg/mL (≈ 2.15 µM) | > 100 µg/mL | > 100 µg/mL | 12.5 µg/mL (≈ 17.3 µM) | 0.78 µg/mL (≈ 1.08 µM) | 0.2 µg/mL (≈ 0.276 µM)
CC[C@H]1OC(=O)[C@H](C)[C@@H](OC2C[C@@](C)(OC)[C@@H](O)[C@H](C)O2)[C@H](C)[C@@H](OC2O[C@H](C)C[C@H](N(C)C)[C@H]2O)[C@@]2(C)C[C@@H](C)[C@H](OC(=O)O2)[C@H](C)[C@H]2OC(=O)O[C@@]21C (some centres undefined) | 1.56 µg/mL (≈ 1.98 µM) | 0.39 µg/mL (≈ 0.495 µM) | > 100 µg/mL | > 100 µg/mL | > 100 µg/mL | 1.56 µg/mL (≈ 1.98 µM) | 0.1 µg/mL (≈ 0.127 µM) | 0.1 µg/mL (≈ 0.127 µM)
CC[C@H]1OC(=O)[C@H](C)[C@@H](OC(=O)Cc2cccnc2)[C@H](C)[C@@H](OC2O[C@H](C)C[C@H](N(C)C)[C@H]2O)[C@@](C)(O)C[C@@H](C)[C@H](O)[C@H](C)[C@H]2OC(=O)O[C@@]21C (some centres undefined) | 6.25 µg/mL (≈ 8.65 µM) | 0.2 µg/mL (≈ 0.277 µM) | 0.78 µg/mL (≈ 1.08 µM) | > 100 µg/mL | > 100 µg/mL | 3.13 µg/mL (≈ 4.33 µM) | 0.78 µg/mL (≈ 1.08 µM) | 0.1 µg/mL (≈ 0.138 µM)
CC[C@H]1OC(=O)[C@H](C)[C@@H](OC(=O)CCc2cccc(OC)c2)[C@H](C)[C@@H](OC2O[C@H](C)C[C@H](N(C)C)[C@H]2O)[C@@](C)(OC)C[C@@H](C)C(=O)[C@H](C)[C@@H](O)[C@]1(C)O (some centres undefined) | 100 µg/mL (≈ 133 µM) | 0.78 µg/mL (≈ 1.04 µM) | 3.13 µg/mL (≈ 4.16 µM) | > 100 µg/mL | > 100 µg/mL | 100 µg/mL (≈ 133 µM) | 3.13 µg/mL (≈ 4.16 µM) | 0.78 µg/mL (≈ 1.04 µM)
CC[C@H]1OC(=O)[C@H](C)[C@@H](OC(=O)Cc2cccnc2)[C@H](C)[C@@H](OC2O[C@H](C)C[C@H](N(C)C)[C@H]2O)[C@@](C)(O)C[C@@H](C)[C@@H]2OC(=O)O[C@H]([C@H]2C)[C@]1(C)O (some centres undefined) | 6.25 µg/mL (≈ 8.65 µM) | 0.39 µg/mL (≈ 0.54 µM) | 1.56 µg/mL (≈ 2.16 µM) | > 100 µg/mL | > 100 µg/mL | 12.5 µg/mL (≈ 17.3 µM) | 0.78 µg/mL (≈ 1.08 µM) | 0.1 µg/mL (≈ 0.138 µM)
